High-throughput results deposited in PubChem BioAssay by several laboratories.
The list is not random: actives were taken first. Their share in the collection is about 2.6%.
SENP6 inh: SENP6 protease inhibition; inhibition, % at 10 µM; Q9GZR1; AID 2599; Recombinant SENP6 catalytic domain, aminoluciferin luminescence; 330,000 tested, 1.8% active;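 active = inhibition above about 50% at the single tested dose, limit read from the data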
SENP8 block-1: blocks human SENP8 cleavage of Nedd8 substrate | 360,000 tested, 0.64% active | recombinant SENP8, Nedd8 substrate fluorescence | inhibition, % at 20 µM; in the data active = inhibition mostly above about 40%, no sharp cut-off; inactive = mostly below about 27%
Target sequence (Q96LD8 whole entry, looked up): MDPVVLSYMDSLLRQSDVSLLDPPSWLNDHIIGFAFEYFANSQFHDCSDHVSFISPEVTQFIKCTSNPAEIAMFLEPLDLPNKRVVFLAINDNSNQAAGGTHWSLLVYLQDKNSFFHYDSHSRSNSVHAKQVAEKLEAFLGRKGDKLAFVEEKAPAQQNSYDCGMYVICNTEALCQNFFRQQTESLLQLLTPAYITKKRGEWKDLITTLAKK
SENP1 FRET inh: SENP1 (human) catalytic domain inhibition; Q9P0U3; recombinant SENP1 catalytic domain, CyPet-SUMO1-YPet FRET cleavage; inhibition, % at 10 µM; 360,000 tested, 0.21% active; AID 624204;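 active = inhibition at least 30% at 10 µM, raw YFP signal under a set limit, fluorescence ratio 0.5 to 1.5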
Target sequence (Q9P0U3 419-644 limits assumed): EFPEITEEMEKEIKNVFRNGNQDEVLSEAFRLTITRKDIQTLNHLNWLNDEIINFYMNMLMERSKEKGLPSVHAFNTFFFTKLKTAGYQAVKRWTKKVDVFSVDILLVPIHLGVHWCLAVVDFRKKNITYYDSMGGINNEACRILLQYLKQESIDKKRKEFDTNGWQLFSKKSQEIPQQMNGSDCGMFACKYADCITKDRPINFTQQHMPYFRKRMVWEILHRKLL
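Controls: no-enzyme wells low, DMSO-plus-enzyme wells high control. Test system: human recombinant His6-tagged SENP1 catalytic domain enzyme. Reagent: SFCypet-SUMO1-SFYpet FRET protein substrate, 25 nM final. Doses: one dose per compound, 10 µM, 0.5% DMSO. Detection: FRET, CFP and YFP emission. Timing: 50 min reaction at room temperature.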
SENP8 block-2: inhibitors of human SENP8 protease. 330,000 tested, 1.2% active. Q96LD8. inhibition, % at 10 µM. purified SENP8, Z-RLRGG-aminoluciferin cleavage, luminescence; in the data active = inhibition above about 50%
Platelet DG rel: platelet dense granule release activity | human platelet-rich plasma, SFLLRN dense granule ATP release, luminescence | inhibition, %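 (compounds screened at 7.5 µM in platelet-rich plasma)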 | 300,000 tested, 0.22% active | AID 1663;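 active = mean replicate score, as percent of positive control, at or above 50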
SENP7 inh: SENP7 protease inhibition; 330,000 tested, 1.5% active; Q9BQF6; inhibition, % at 5 µM; recombinant SENP7, Z-RLRGG-aminoluciferin luminescence, 40 min;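 active = inhibition above about 50% at the single test dose, limit read from the data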
SENP8 confirm: confirmation of human SENP8 protease inhibitors | shares compounds with SENP7 inh | Recombinant SENP8, Z-RLRGG-aminoluciferin luminescence, 60 min | inhibition, % at 12.5 µM | 6,200 tested, 40% active | AID 488912;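 active = mean inhibition across replicates above about 50%, limit read from the data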
SENP6 confirm: confirmation of human SENP6 protease inhibitors | inhibition, % at 12.5 µM | recombinant SENP6, Z-RLRGG-aminoluciferin luminescence | AID 488915 | 6,200 tested, 58% active | shares compounds with SENP7 inh
SENP7 conf: human SENP7 inhibition, confirmed | 6,200 tested, 69% active | inhibition, % at 12.5 µM | recombinant SENP7, Z-RLRGG-aminoluciferin luminescence, 40 min | shares compounds with SENP7 inh
Casp3 select: selectivity test for SENP inhibitors: human caspase-3 inhibition. shares compounds with SENP7 inh. AID 488918. purified caspase-3, Z-DEVD-aminoluciferin luminescence, 60 min. inhibition, % at 12.5 µM. 6,200 tested, 60% active;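 active = mean inhibition above about 50%, limit read from the data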
Target sequence (P42574 28-227 limits assumed): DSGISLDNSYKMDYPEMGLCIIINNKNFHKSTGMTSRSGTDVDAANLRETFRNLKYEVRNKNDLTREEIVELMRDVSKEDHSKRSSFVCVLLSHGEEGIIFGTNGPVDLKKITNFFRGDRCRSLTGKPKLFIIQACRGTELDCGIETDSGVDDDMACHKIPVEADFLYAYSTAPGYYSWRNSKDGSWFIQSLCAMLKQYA
SENP luc ctr: interferes with luciferase luminescence in SENP counter-screen; shares compounds with SENP7 inh; Pre-incubated SENP8/Z-RLRGG-aminoluciferin, luciferase luminescence interference; inhibition, % at 12.5 µM; 6,200 tested, 39% active; AID 488919;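 active = mean inhibition above about 50% when retested at one dose, limit read from the data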
Numbers stand for hits; . = inactive; ? = inconclusive; / = no result given.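 Rule for the calls, unless noted: active = mean inhibition above about 50% in the one-dose retest (limit read from the data); inactive = the rest.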

SMILES	SENP6 inh	SENP8 block-1	SENP1 FRET inh	SENP8 block-2	Platelet DG rel	SENP7 inh	SENP8 confirm	SENP6 confirm	SENP7 conf	Casp3 select	SENP luc ctr
COc1ccc(C(=O)NCC(=O)OCc2csc(-c3ccccc3)n2)cc1	.	.	.	.	.	.	/	/	/	/	/
O=C(Nc1ccccn1)c1cc2ccccc2cc1O	76.8	.	.	75.4	.	52.4	.	.	.	.	.
COc1ccc(OC)c(N=Cc2c(O)c3ccccc3oc2=O)c1	.	.	.	.	.	.	/	/	/	/	/
Oc1ccc(Br)cc1C1Nc2ccccc2S1 (stereo not drawn)	.	.	.	.	.	79.4	.	.	.	.	.
CCOc1ccc(CNc2nc3ccccc3n2C)cc1	84	.	.	56	.	69	.	59	88	86	72
CCOC(=O)c1ccc(Nc2ncccc2[N+](=O)[O-])cc1	.	.	.	.	.	83	.	.	.	57	.
O=C(NNC(=O)c1ccc2ccccc2c1O)c1cccs1	.	.	.	.	.	.	/	/	/	/	/
Cc1csc(NC(=O)c2cccc(C)c2C)n1	.	.	.	.	.	.	/	/	/	/	/
O=c1[nH]c(=S)[nH]c2c1C(C1CCCCC1)OC(C1CCCCC1)C2 (stereo not drawn)	/	.	.	/	/	/	/	/	/	/	/
CCOc1cc(-c2c(C#N)c(N)nc3c2CCc2ccccc2-3)ccc1O	.	.	.	.	.	.	/	/	/	/	/
O=C(O)c1ccc(S(=O)(=O)N2CCN(c3ccccn3)CC2)cc1	.	.	.	.	.	.	/	/	/	/	/
COc1ccccc1-c1c(C#N)c(N)nc2c1CCc1ccccc1-2	96.3	.	.	77.6	.	78.0	.	.	.	.	.
CNC(=O)C1=C(C)NC(=S)NC1c1cc2c(cc1OC)CCCC2 (stereo not drawn)	.	.	.	.	.	.	/	/	/	/	/
CC(O)(c1cccc(F)c1)c1nc(-c2cncnc2)cs1 (stereo not drawn)	/	.	.	/	/	/	/	/	/	/	/
COC(=O)N=Nc1c(O)n(Cc2ccccc2)c2ccccc12	.	.	.	.	.	.	/	/	/	/	/
O=C(NC1=C(Nc2ccc(F)cc2)C(=O)c2ccccc2C1=O)c1ccc(Cl)cc1	63	93	.	.	.	.	.	60	.	.	.
Cc1cccc(C)c1-n1nnnc1C(c1ccnc2ccccc12)N1CCN(C(=O)OCc2ccccc2)CC1 (stereo not drawn)	/	.	.	/	/	/	/	/	/	/	/
O=C(OCC1COc2ccccc2O1)c1c(F)cccc1F (stereo not drawn)	.	.	.	.	.	82.6	.	.	.	.	.
Cn1cccc1C(=O)NCCc1ccccc1	67	.	.	.	.	57	.	.	80	83	59
Cc1ccc(C(=O)Nc2cccc([N+](=O)[O-])c2)cc1S(=O)(=O)Nc1cccc(C(=O)O)c1	.	.	.	.	.	.	/	/	/	/	/
CC(C)C(=O)Nc1cccc(-c2nc3ccccc3o2)c1	.	.	.	.	.	.	/	/	/	/	/
Cc1sc(NC(=O)c2ccccc2)c(C#N)c1-c1ccccc1	62	.	.	.	.	.	.	.	.	.	.
CC1=NN(C(N)=S)C(=O)C1N=Nc1ccc(S(N)(=O)=O)cc1 (stereo not drawn)	51	.	.	.	.	.	.	.	70	74	57
O=C(Nc1ccccn1)c1cc2ccccc2o1	97.2	.	.	95.1	?	98.1	52.1	97.8	101.4	97.3	96.1
O=C(Nc1ncccc1O)c1cc2ccccc2o1	67.4	.	.	.	.	67.9	63.4	62.8	84.8	86.9	67.9
SMILES	SENP6 inh	SENP8 block-1	SENP1 FRET inh	SENP8 block-2	Platelet DG rel	SENP7 inh	SENP8 confirm	SENP6 confirm	SENP7 conf	Casp3 select	SENP luc ctr
O=C1C=C(Nc2ccc(O)cc2)C(=O)c2ccccc21	97	.	.	96	74	96	64	98	103	97	53
COc1ccc(-c2cc(-c3ccccc3)no2)cc1	96.5	.	.	91.9	?	100.2	.	81.4	85.6	76.1	.
Cc1ccc(-c2csc(C(C#N)=C3CCCC3)n2)cc1	.	.	.	.	.	.	/	/	/	/	/
C=CCOc1cccc(/C=C/c2nc3ccccc3c(=O)[nH]2)c1	.	.	.	.	.	82	.	.	.	.	.
COc1cccc(-c2nc(-c3ccccc3)no2)c1	95.5	.	.	88.5	.	95.3	86.7	93.0	98.5	84.8	82.7
Nc1cccc(-c2cnc3ccccc3n2)c1	68	.	.	51	.	58	.	.	78	75	.
Cc1csc(NC(=O)c2cc3ccccc3o2)n1	84.7	.	.	78.8	/	89.7	85.7	82.2	97.1	90.3	86.3
O=C(Oc1ccc2c(c1)OCO2)c1cc2c(s1)CCC2	81	.	.	60	.	68	76	74	89	56	65
Cc1ccc(NC(=O)c2cnccn2)cc1C	69	.	.	.	.	71	66	61	83	84	63
Cc1cccc(NC(=O)NC2(C(=O)NCc3ccco3)CCCCC2)c1	.	.	.	.	.	.	/	/	/	/	/
O=C(Nc1cccc(S(=O)(=O)NC2=NCCC2)c1)c1cc(=O)[nH]c2ccccc12	.	.	.	.	/	.	/	/	/	/	/
O=C(Nc1ccc(Cl)cn1)c1ccc2c(Cl)c3c(nc2c1)CCC3	.	.	.	.	.	71.3	.	.	.	.	.
CCc1ccc(C(=O)O)cc1	.	.	.	.	.	.	/	/	/	/	/
O=C1NCCCC1C(=O)N/N=C/c1ccc([N+](=O)[O-])cc1 (stereo not drawn)	.	.	.	.	.	.	/	/	/	/	/
Cc1nnsc1C(=O)N1CCCC1(C)C(=O)O (stereo not drawn)	/	.	.	/	/	/	/	/	/	/	/
NC(=O)c1ccc(NC(=O)Nc2ccc3c(c2)OCO3)cc1	.	.	.	.	.	.	/	/	/	/	/
O=C(O)c1ccc(NC(=O)c2cc3ccccc3o2)cc1	.	.	.	.	.	.	/	/	/	/	/
